Tests used:
[1] = Cytotoxicity against human PC3 cells assessed as growth inhibition after 96 hrs by SRB assay; format: functional, cell-based; conditions: PC-3, 96 h
In short: (§1)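 SRB viability assay. Cells are seeded for 24 h, then exposed for 96 h to a concentration series from 20 mM DMSO stocks, with a DMSO control. Cells are fixed in 50% TCA (2 h, 4 °C), stained with 0.4% SRB for 10 min and washed with 1% acetic acid. Bound dye is dissolved in 10 mM Tris base and read at 515 nm. IC50 is averaged from at least 3 independent experiments. SI is IC50 in HAF divided by IC50 in the cancer line.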

[2] = Selectivity index, ratio of IC50 for HAF to IC50 for human MDA-MB-231 cells; in short: as §1
MCF7 [3] = assay: Selectivity index, ratio of IC50 for HAF to IC50 for human MCF7 cells; in short: as §1
DU-145 [4] = assay: Selectivity index, ratio of IC50 for HAF to IC50 for human DU145 cells; in short: as §1
4T1 [5] = assay: Cytotoxicity against mouse 4T1 cells assessed as growth inhibition after 96 hrs by SRB assay; format: functional, cell-based; conditions: 4T1, 96 h; in short: as §1
NCI/ADR-RES = assay: Selectivity index, ratio of IC50 for HAF to IC50 for human MCF7/ADR cells; in short: as §1
DU-145 [6] = assay: Cytotoxicity against human DU145 cells assessed as growth inhibition after 96 hrs by SRB assay; format: functional, cell-based; conditions: DU-145, 96 h; in short: as §1
HCT-116 = assay: Selectivity index, ratio of IC50 for HAF to IC50 for human HCT116 cells; in short: as §1
MDA-MB-231 = assay: Cytotoxicity against human MDA-MB-231 cells assessed as growth inhibition after 96 hrs by SRB assay; format: functional, cell-based; conditions: MDA-MB-231, 96 h; in short: as §1
T47D [7] = assay: Selectivity index, ratio of IC50 for HAF to IC50 for human T47D cells; in short: as §1
[8] = Cytotoxicity against human HCT116 cells assessed as growth inhibition after 96 hrs by SRB assay; format: functional, cell-based; conditions: HCT-116, 96 h; in short: as §1
[9] = Cytotoxicity against human MCF7/ADR cells assessed as growth inhibition after 96 hrs by SRB assay; format: functional, cell-based; conditions: NCI/ADR-RES; in short: as §1
MCF7 [10] = assay: Cytotoxicity against human MCF7 cells assessed as growth inhibition after 96 hrs by SRB assay; format: functional, cell-based; conditions: MCF7, 96 h; in short: as §1
[11] = Cytotoxicity against HAF assessed as growth inhibition after 96 hrs by SRB assay; conditions: Homo sapiens; in short: as §1
PC-3 = assay: Selectivity index, ratio of IC50 for HAF to IC50 for human PC3 cells; in short: as §1
HT-29 [12] = assay: Selectivity index, ratio of IC50 for HAF to IC50 for human HT-29 cells; in short: as §1
T47D [13] = assay: Cytotoxicity against human T47D cells assessed as growth inhibition after 96 hrs by SRB assay; format: functional, cell-based; in short: as §1
4T1 [14] = assay: Selectivity index, ratio of IC50 for HAF to IC50 for mouse 4T1 cells; in short: as §1
HT-29 [15] = assay: Cytotoxicity against human HT-29 cells assessed as growth inhibition after 96 hrs by SRB assay; format: functional, cell-based; conditions: HT-29, 96 h; in short: as §1

Structure (SMILES)	IC50 [1] [µM]	Ratio IC50 [2]	Ratio IC50 (MCF7 [3])	Ratio IC50 (DU-145 [4])	IC50 (4T1 [5]) [µM]	Ratio IC50 (NCI/ADR-RES)	IC50 (DU-145 [6]) [µM]	Ratio IC50 (HCT-116)	IC50 (MDA-MB-231) [µM]	Ratio IC50 (T47D [7])	IC50 [8] [µM]	IC50 [9] [µM]	IC50 (MCF7 [10]) [µM]	IC50 [11] [µM]	Ratio IC50 (PC-3)	Ratio IC50 (HT-29 [12])	IC50 (T47D [13]) [µM]	Ratio IC50 (4T1 [14])	IC50 (HT-29 [15]) [µM]
C=C(C)[C@@H]1CC[C@]2(C(=O)O)CC[C@]3(C)[C@H](CC[C@@H]4[C@@]5(C)CC[C@H](NC(=O)CC6CCNCC6)C(C)(C)[C@@H]5CC[C@]43C)[C@@H]12	2.55	2.9	2.7	2.5	5.15	3.1	3.72	3.4	3.17	3.9	2.67	3	3.43	9.21	3.6	3.7	2.37	1.8	2.46
C=C(C)[C@@H]1CC[C@]2(C(=O)O)CC[C@]3(C)[C@H](CC[C@@H]4[C@@]5(C)CC[C@H](NC(=O)c6cccnc6)C(C)(C)[C@@H]5CC[C@]43C)[C@@H]12	> 25	–	–	–	> 25	–	> 25	–	> 25	–	> 25	–	> 25	–	–	–	> 25	–	> 25
C=C(C)[C@@H]1CC[C@]2(C(=O)O)CC[C@]3(C)[C@H](CC[C@@H]4[C@@]5(C)CC[C@H](NC(=O)c6ccncc6)C(C)(C)[C@@H]5CC[C@]43C)[C@@H]12	> 25	–	–	–	> 25	–	> 25	–	> 25	–	> 25	–	> 25	–	–	–	> 25	–	> 25
C=C(C)[C@@H]1CC[C@]2(C(=O)O)CC[C@]3(C)[C@H](CC[C@@H]4[C@@]5(C)CC[C@H](NC(=O)CCCC6CCNCC6)C(C)(C)[C@@H]5CC[C@]43C)[C@@H]12	5.23	2.7	1.4	1.2	6.01	9.8	7.7	1.6	3.44	1.7	5.61	0.93	6.49	9.15	1.7	2.1	5.26	1.5	4.38
C=C(C)[C@@H]1CC[C@]2(C(=O)O)CC[C@]3(C)[C@H](CC[C@@H]4[C@@]5(C)CC[C@H](NC(=O)c6cnc(C)cn6)C(C)(C)[C@@H]5CC[C@]43C)[C@@H]12	> 25	–	–	–	> 25	–	> 25	–	> 25	–	> 25	–	> 25	–	–	–	> 25	–	> 25
COc1cccc2c1C(=O)c1c(O)c3c(c(O)c1C2=O)C[C@@](O)(C(=O)CO)C[C@@H]3O[C@H]1C[C@H](N)[C@H](O)[C@H](C)O1 [DOXORUBICIN]	–	–	–	–	–	–	–	–	–	–	–	9.26	–	0.016	–	–	–	–	–
C=C(C)[C@@H]1CC[C@]2(C(=O)O)CC[C@]3(C)[C@H](CC[C@@H]4[C@@]5(C)CC[C@H](NC(=O)c6cnccn6)C(C)(C)[C@@H]5CC[C@]43C)[C@@H]12	> 25	–	–	–	> 25	–	> 25	–	> 25	–	> 25	–	> 25	–	–	–	> 25	–	> 25
C=C(C)[C@@H]1CC[C@]2(C(=O)O)CC[C@]3(C)[C@H](CC[C@@H]4[C@@]5(C)CC[C@H](NC(=O)C6CCCN6)C(C)(C)[C@@H]5CC[C@]43C)[C@@H]12 (some centres not stated)	20.3	–	–	–	8.03	–	11	–	12.8	–	17.5	–	15.2	–	–	–	11	–	18.8
C=C(C)[C@@H]1CC[C@]2(C(=O)O)CC[C@]3(C)[C@H](CC[C@@H]4[C@@]5(C)CC[C@H](NC(=O)c6cccnc6Cl)C(C)(C)[C@@H]5CC[C@]43C)[C@@H]12	> 25	–	–	–	16.1	–	> 25	–	> 25	–	> 25	–	> 25	–	–	–	17.7	–	> 25
C=C(C)[C@@H]1CC[C@]2(C(=O)O)CC[C@]3(C)[C@H](CC[C@@H]4[C@@]5(C)CC[C@H](OC(=O)C6CCCNC6)C(C)(C)[C@@H]5CC[C@]43C)[C@@H]12 (some centres not stated)	8.09	1.1	1.2	0.5	7.65	3.4	11.3	1.2	4.97	0.6	4.6	1.6	4.42	5.42	0.7	1.1	9.73	0.7	4.89
C=C(C)[C@@H]1CC[C@]2(C(=O)O)CC[C@]3(C)[C@H](CC[C@@H]4[C@@]5(C)CC[C@H](NC(=O)CCC6CCNCC6)C(C)(C)[C@@H]5CC[C@]43C)[C@@H]12	3.42	2.1	2.4	1.6	2.99	1.6	4.39	1	3.27	2.7	6.86	4.42	2.9	6.89	2	2.9	2.59	2.3	2.39
C=C(C)[C@@H]1CC[C@]2(C(=O)O)CC[C@]3(C)[C@H](CC[C@@H]4[C@@]5(C)CC[C@H](OC(=O)C6CCNCC6)C(C)(C)[C@@H]5CC[C@]43C)[C@@H]12	2.18	3.6	2.4	2.1	3.74	9.7	2.69	4.1	1.6	1.9	1.4	0.59	2.41	5.7	2.6	4.3	3.05	1.5	1.32
C=C(C)[C@@H]1CC[C@]2(C(=O)O)CC[C@]3(C)[C@H](CC[C@@H]4[C@@]5(C)CC[C@H](NC(=O)C6CCCNC6)C(C)(C)[C@@H]5CC[C@]43C)[C@@H]12 (some centres not stated)	1.3	1.6	3.4	1	2.18	8.2	3.16	2.5	1.94	1.4	1.28	0.39	0.94	3.18	2.4	2.7	2.24	1.5	1.19
C=C(C)[C@@H]1CC[C@]2(C(=O)O)CC[C@]3(C)[C@H](CC[C@@H]4[C@@]5(C)CC[C@H](NC(=O)C6CCCCN6)C(C)(C)[C@@H]5CC[C@]43C)[C@@H]12 (some centres not stated)	> 25	–	–	–	7.87	–	7.31	–	10.6	–	11.4	–	4.81	–	–	–	6.49	–	20.1

— ChEMBL document CHEMBL3414486, “Synthesis of heterocycle-modified betulinic acid derivatives as antitumor agents” (Eur J Med Chem, 2015)
